In ChEMBL document CHEMBL1130172, “Discovery of a novel class of substituted pyrrolooctahydroisoquinolines as potent and selective delta opioid agonists, based on an extension of the message-address concept” (J Med Chem, 1997):

What was measured:
[1] = target: Kappa-type opioid receptor (Mus musculus, UniProt P33534); assay: Binding affinity against Opioid receptor kappa 1 using [3H]-U-69,593 as radioligand
How it was run: (§1)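 Whole-brain (minus cerebellum) membranes from male CD-1 mice in 50 mM Tris-HCl pH 7.4, preincubated 45 min at 37 °C. μ labelled with 0.7 nM [3H]DAMGO, κ with 1.2 nM [3H]U69593 (PEI-presoaked filters); 50 min at 25 °C in triplicate; nonspecific with 10 μM naloxone. IC50 by nonlinear regression, Ki by Cheng–Prusoff; mean ± SEM, n=3 unless stated.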

[2] = target: T1, Delta-type opioid receptor (Mus musculus, UniProt P32300); assay: In vitro antagonist activity against Opioid receptor delta 1 in the presence of 30 nM naltrindole, in a mouse vas deferens assay; type: functional, tissue-based
[3] = target: Mu-type opioid receptor (Mus musculus, UniProt P42866); assay: Binding affinity against Opioid receptor mu 1 using [3H][D-Ala2, MePhe4, Gly-ol5]-enkephalin as radioligand; how it was run: as §1
[4] = target: T1, Delta-type opioid receptor; assay: In vitro agonist activity for Opioid receptor delta 1 was determined in a mouse vas deferens assay; type: functional, tissue-based
[5] = system: Mus musculus; assay: Antinociceptive activity in mouse abdominal constriction test after intracerebroventricular administration; type: functional, Abdomen
How it was run: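 Male Swiss mice (20-35 g); drug given icv by needle through the skull 1.5 mm right of bregma on the coronal suture (3.5 mm protrusion), 5 min before ip phenyl-p-benzoquinone (2 mg/kg, 10 mL/kg, at 37 °C).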

[6] = target: T1, Delta-type opioid receptor; assay: Binding affinity against Opioid receptor delta 1 using [3H][D-Ala2, D-Leu5]-enkephalin as radioligand
[7] = species on record: Mus musculus; assay: Selectivity ratio of the affinity for kappa and delta opioid receptors (Ki kappa/Ki delta)
How it was run: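 Ratios of Ki values: δ Ki from [3H]DADLE (1 nM) on NG108-15 membranes; μ Ki from [3H]DAMGO (0.7 nM) and κ Ki from [3H]U69593 (1.2 nM) on mouse brain membranes; all 25 °C competition assays with Ki derived by Cheng–Prusoff.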

[8] = target: T1, Delta-type opioid receptor; assay: Inv itro antagonist activity against Opioid receptor delta 1 in the presence of 30 nM naltrindole, in a mouse vas deferens assay; type: functional, tissue-based
How it was run: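 Isolated vasa deferentia from CD-1 mice (25–35 g) held in Mg2+-free Krebs buffer, oxygenated with 95% O2/5% CO2, at 37 °C. Electrical field stimulation: 50 ms trains of 2 ms pulses at 50 Hz, 60–70 V maximal, trains at 0.1 Hz. Agonist concentration–response curves built cumulatively in the presence of 30 nM naltrindole.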

Mu-type opioid receptor, sequence (P42866 whole entry): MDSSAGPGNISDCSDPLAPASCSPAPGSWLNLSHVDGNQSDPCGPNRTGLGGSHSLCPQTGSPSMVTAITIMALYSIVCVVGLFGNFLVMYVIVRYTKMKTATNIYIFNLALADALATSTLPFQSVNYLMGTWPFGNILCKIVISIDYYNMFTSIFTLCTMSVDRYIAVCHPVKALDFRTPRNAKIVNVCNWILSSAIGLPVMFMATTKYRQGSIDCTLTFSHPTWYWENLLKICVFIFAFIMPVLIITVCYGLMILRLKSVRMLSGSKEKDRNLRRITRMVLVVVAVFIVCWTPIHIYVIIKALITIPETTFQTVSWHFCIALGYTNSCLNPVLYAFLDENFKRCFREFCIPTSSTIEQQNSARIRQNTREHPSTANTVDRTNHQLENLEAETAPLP
Kappa-type opioid receptor, sequence (P33534 whole entry): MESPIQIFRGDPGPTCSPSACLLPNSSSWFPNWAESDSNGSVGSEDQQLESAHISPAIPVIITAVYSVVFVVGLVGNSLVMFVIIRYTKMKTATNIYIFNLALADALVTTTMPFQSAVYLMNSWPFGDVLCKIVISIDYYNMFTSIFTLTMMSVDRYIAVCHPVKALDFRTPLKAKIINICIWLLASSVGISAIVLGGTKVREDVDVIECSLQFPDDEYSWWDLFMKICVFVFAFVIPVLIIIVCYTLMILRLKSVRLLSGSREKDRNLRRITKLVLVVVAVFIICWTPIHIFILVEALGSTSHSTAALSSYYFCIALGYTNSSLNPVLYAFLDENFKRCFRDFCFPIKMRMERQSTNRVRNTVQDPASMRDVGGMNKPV
T1 sequence (P32300 whole entry): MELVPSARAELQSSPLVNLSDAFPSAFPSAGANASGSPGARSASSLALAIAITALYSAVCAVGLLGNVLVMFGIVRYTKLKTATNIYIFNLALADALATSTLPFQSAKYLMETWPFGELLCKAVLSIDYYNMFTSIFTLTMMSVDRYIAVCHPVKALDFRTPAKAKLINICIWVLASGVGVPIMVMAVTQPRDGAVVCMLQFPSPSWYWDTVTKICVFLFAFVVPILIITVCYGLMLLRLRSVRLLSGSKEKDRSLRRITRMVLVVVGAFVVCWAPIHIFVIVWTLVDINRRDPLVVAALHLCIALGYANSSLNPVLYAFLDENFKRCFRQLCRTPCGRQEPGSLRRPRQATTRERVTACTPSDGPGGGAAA

Row | SMILES | Ki [1] [nM] | Ki [3] [nM] | Ki [6] [nM] | Selectivity ratio [7] | further results
1 | CCN1CC[C@]2(c3cccc(O)c3)Cc3[nH]c(C(=O)N(CC)CC)c(C)c3C[C@H]2C1 (racemic) [listing 1 of 2 here] | 1300 | 407 | 1.9 | – | IC50 [2]: 330 nM; IC50 [4]: 34 nM; ED50 [5]: 1.6 ug mouse-1
2 | CCN1CC[C@]2(c3cccc(O)c3)Cc3[nH]c4ccccc4c3C[C@H]2C1 (racemic) [listing 1 of 2 here] | 334 | 2090 | 7.1 | – | –
3 | CCN(CC)C(=O)c1[nH]c2c(c1C)C[C@H]1CN(C)CC[C@]1(c1cccc(O)c1)C2 (racemic) | 500 | 93 | 2.1 | 240 | –
4 | CCN(CC)C(=O)c1[nH]c2c(c1C)C[C@H]1CN(CC3CC3)CC[C@]1(c1cccc(O)c1)C2 (racemic) | 63.1 | 14.1 | 1.7 | 37 | –
5 | CCN1CC[C@]2(c3cccc(O)c3)Cc3[nH]c(C(=O)N(CC)CC)c(C)c3C[C@H]2C1 (racemic) [listing 2 of 2 here] | – | – | – | 690 | –
6 | CCN1CC[C@]2(c3cccc(O)c3)Cc3[nH]c4ccccc4c3C[C@H]2C1 (racemic) [listing 2 of 2 here] | – | – | – | 50 | –
7 | CCN1CC[C@]2(c3cccc(O)c3)Cc3[nH]c4ccccc4c3C[C@H]2C1 (stereo in doubt; (+)-3) [listing 1 of 2 here] | 771 | 2620 | 2.2 | – | –
8 | CCN1CC[C@]2(c3cccc(O)c3)Cc3[nH]c4ccccc4c3C[C@H]2C1 (stereo in doubt; (+)-3) [listing 2 of 2 here] | – | – | – | 350 | –
9 | CCN1CC[C@]2(c3cccc(O)c3)Cc3[nH]c(C(=O)N(CC)CC)c(C)c3C[C@H]2C1 (stereo in doubt; (+)-5b) [listing 1 of 2 here] | 6000 | > 5000 | 3540 | – | –
10 | CCN1CC[C@]2(c3cccc(O)c3)Cc3[nH]c(C(=O)N(CC)CC)c(C)c3C[C@H]2C1 (stereo in doubt; (+)-5b) [listing 2 of 2 here] | – | – | – | 2 | –
11 | CCN1CC[C@]2(c3cccc(O)c3)Cc3[nH]c4ccccc4c3C[C@H]2C1 (stereo in doubt; (-)-3) [listing 1 of 2 here] | 167 | 1630 | 1970 | – | –
12 | CCN1CC[C@]2(c3cccc(O)c3)Cc3[nH]c4ccccc4c3C[C@H]2C1 (stereo in doubt; (-)-3) [listing 2 of 2 here] | – | – | – | 0.1 | –
13 | CCN1CC[C@]2(c3cccc(O)c3)Cc3[nH]c(C(=O)N(CC)CC)c(C)c3C[C@H]2C1 (stereo in doubt; (-)-5b) [listing 1 of 2 here] | 1340 | 129 | 0.9 | – | IC50 [8]: 462 nM; IC50 [4]: 26 nM
14 | CCN1CC[C@]2(c3cccc(O)c3)Cc3[nH]c(C(=O)N(CC)CC)c(C)c3C[C@H]2C1 (stereo in doubt; (-)-5b) [listing 2 of 2 here] | – | – | – | 1480 | –
15 | Oc1ccc2c3c1O[C@H]1c4[nH]c5ccccc5c4C[C@@]4(O)[C@@H](C2)N(CC2CC2)CC[C@]314 [NALTRINDOLE] | 9.5 | 15 | 0.5 | 20 | –
16 | CN1CC[C@]23c4c5ccc(O)c4O[C@H]2c2[nH]c4ccccc4c2C[C@@]3(O)[C@H]1C5 [OXYMORPHINDOLE] | 77 | 661 | 0.8 | 90 | –
17 | C=CCN1C[C@H](C)N([C@H](c2ccc(C(=O)N(CC)CC)cc2)c2cccc(OC)c2)C[C@H]1C [SNC-80] | 1350 | 1300 | – | – | –
